The source of these data is publication PMC12518644 (Scientific Reports, 2025).

For orientation: IC50 means the point on the concentration scale where inhibition reaches its midpoint.

Each structure is given as a SMILES string.

The test system of the assay is MDA-MB-231 BC cell line. The assay can be described thus: MTT cytotoxicity assay on MDA-MB-231 breast cancer cells. Type of assay: cell-based. Conditions: Homo sapiens, MDA-MB-231, 48 h, read-out: IC50 Values, MDA-MB-231, MTT, 48 h. A digest of the protocol: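 Cells grown in DMEM with 10% FBS and 1% antibiotics (100 U/ml penicillin), seeded at 1.0 × 10^4 cells/well, and incubated 24 h at 37 °C under 5% CO2. Medium then replaced with test compound at 6.5, 12.5, 25 or 50 µM for 48 h. MTT (5 mg/mL solution) added for 4 h, formazan dissolved in DMSO, and absorbance read at 570 nm. IC50 derived from dose-response.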

Regarding `Cc1ccc(S(=O)(=O)n2cc(/C=N/NC(=O)c3cccc4ccccc34)c3ccccc32)cc1` [Compound 5p, (E )-N’ -[(1-Tosyl-1 H -indol-3-yl)methylene]−1-naphthohydrazide], the IC50 amounted to 18.1 ± 0.2 µM.
